Measured values pooled from the literature.
Compare with care: the assays were run in different laboratories.
Target: Inhibitor of nuclear factor kappa-B kinase subunit beta (IKBKB, Homo sapiens, UniProt O14920)
Sequence (O14920 1-756, as in one of the studies): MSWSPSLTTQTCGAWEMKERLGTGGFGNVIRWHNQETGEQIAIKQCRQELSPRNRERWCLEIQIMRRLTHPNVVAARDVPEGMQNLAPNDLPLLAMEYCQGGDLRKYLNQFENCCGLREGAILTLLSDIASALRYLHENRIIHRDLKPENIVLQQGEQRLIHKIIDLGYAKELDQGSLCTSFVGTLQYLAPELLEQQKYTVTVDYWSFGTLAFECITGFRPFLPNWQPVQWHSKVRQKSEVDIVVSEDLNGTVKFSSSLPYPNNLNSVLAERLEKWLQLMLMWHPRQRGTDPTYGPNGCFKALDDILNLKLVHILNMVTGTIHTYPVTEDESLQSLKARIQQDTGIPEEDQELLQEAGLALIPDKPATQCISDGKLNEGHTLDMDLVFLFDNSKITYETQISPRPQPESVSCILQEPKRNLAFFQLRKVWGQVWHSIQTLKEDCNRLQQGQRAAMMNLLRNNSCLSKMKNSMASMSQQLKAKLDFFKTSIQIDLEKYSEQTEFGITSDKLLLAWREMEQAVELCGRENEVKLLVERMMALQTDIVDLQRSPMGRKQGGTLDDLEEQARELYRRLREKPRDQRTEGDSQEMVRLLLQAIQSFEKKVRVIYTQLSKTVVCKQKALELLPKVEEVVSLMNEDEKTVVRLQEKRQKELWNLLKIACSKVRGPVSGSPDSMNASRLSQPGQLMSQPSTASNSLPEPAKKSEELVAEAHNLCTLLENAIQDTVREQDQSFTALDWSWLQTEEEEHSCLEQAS

Structure (SMILES)	test	setting	measurement	result
N#CC1(c2ccccn2)CCN(Cc2cc(C(=O)O)c(=O)n3ccccc23)CC1	cell-free assay, competition with immobilised ligand	1 µM	remaining binding	100%
COc1ncccc1-c1cnn2ccc(N3CCN(C(=O)OC(C)C)CC3)nc12	binding, competition with immobilised ligand	1 µM	remaining binding	61%
Cc1nn(C)cc1-c1nc2c(N3CCN(Cc4ccc(Cl)cc4)CC3)c(Cl)cnc2[nH]1	binding, competition with immobilised ligand	1 µM	remaining binding	100%
CC(C)(C)c1cc(C=C(C#N)C#N)cc(Br)c1O	enzyme activity, inhibitor	0.5 µM	remaining activity	95.7%
C#Cc1n[nH]c2c(-c3cn([C@@H](C)c4ccccn4)c(=O)[nH]c3=O)cc(F)cc12	enzyme activity, inhibitor	0.1 µM	inhibition	0.8%
Cn1cncc1[C@](O)(COc1ccc(C#N)cc1-c1ccc(OC(F)(F)F)cc1)c1ccc(C#N)cc1	cell-free assay, competition with immobilised ligand	1 µM	remaining binding	87%
C#Cc1n[nH]c2c(-c3cn([C@@H](C)c4ccccc4)c(=O)[nH]c3=O)cc(F)cc12	enzyme activity, inhibitor	0.1 µM	inhibition	-2.2%
Cn1cc(-c2cc(F)cc(N3CCn4c(cc5c4CCCC5)C3=O)c2CO)cc(Nc2ccc(N3CCN(C4COC4)CC3)cn2)c1=O	enzyme activity, inhibitor	0.1 µM	inhibition	5%
Nc1ncc(-c2nc(N3CCOCC3)nc(N3CCOCC3)n2)c(C(F)F)n1	binding, competition with immobilised ligand	10 µM	remaining binding	77%
O=c1[nH]c2ccccc2n1C1CCN(Cc2ccc(-c3[nH]c4cc5ncnc5cc4nc3-c3ccccc3)cc2)CC1	enzyme activity	0.5 µM	remaining activity	101%
